These results are taken from ChEMBL document CHEMBL3227946, “Antianaphylactic agents. 1. 2-(Acylamino)oxazoles” (1979).

The structures appear in SMILES notation. Active and inactive are the calls of the source. The rule behind the calls is not given here.

The subject of one assay is Rattus norvegicus. Nature of the assay: Antianaphylactic activity in antiovalbumin IgE serum-treated Wistar rat at 2 x 100 mg/kg, po administered 2.5 hrs prior to ovalbumin challenge measured after 45 mins by passive cutaneous anaphylaxis test. As to conditions: in the assay text read “2 hrs and again 30 mins prior to” for “2.5 hrs prior to”. Format: functional, organism-based. Also noted: dose 100 mg/kg. In a few lines: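 Female Wistar rats, shaved and lightly anaesthetized, received an intradermal abdominal injection of diluted rat antiovalbumin IgE serum. After 24 h they were challenged iv with ovalbumin mixed with dye. Compound was given at 2 h and again at 30 min before challenge. Rats were killed 45 min after challenge and the blue area on the inner skin surface was measured.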

Assay [1] in a line: Antianaphylactic activity in ovalbumin sensitized albino guinea pig chopped lung assessed as inhibition of antigen-induced histamine release at 10 ug/mL after 15 mins relative to control. Format: functional, Cavia porcellus. In a few lines:
(§1)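 Lungs were perfused with Tyrode's, chopped into 0.5-mm cubes and split into 100-mg aliquots. Aliquots were challenged with antigen ± compound and rocked at 37 °C for 15 min. Unchallenged controls gave spontaneous release. Supernatant histamine or SRS-A was bioassayed on guinea pig ileum against standards. Values are % inhibition, mean of four samples.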

Assay [2] can be described thus: Antianaphylactic activity in ovalbumin sensitized albino guinea pig chopped lung assessed as inhibition of antigen-induced slow-reacting substance of anaphylaxis release at 10 ug/mL after 15 mins relative to control. Format: functional, Cavia porcellus. In a few lines:
as §1

The nature of assay [3]: Antianaphylactic activity in human chopped lung treated with atopic serum isolated from patients allergic to cocksfoot pollen assessed as inhibition of antigen-induced histamine release at 10 ug/mL after 15 mins relative to control. Format: functional. To be noted: 0.25 h. In a few lines: (§2)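 Surgical human lung (bronchial carcinoma resections) was washed in Hank's, chopped into 0.5-mm cubes and incubated for 18 h at 18 °C with atopic serum from cocksfoot pollen-allergic patients. Tissue was washed, equilibrated in Tyrode's at 37 °C and challenged with saline pollen extract ± compound for 15 min. Histamine or SRS-A in the supernatant was bioassayed on guinea pig ileum. Values are % inhibition, mean of four samples.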

Assay [4] can be described thus: Antianaphylactic activity in human chopped lung treated with atopic serum isolated from patients allergic to cocksfoot pollen assessed as inhibition of antigen-induced slow-reacting substance of anaphylaxis release at 10 ug/mL after 15 mins relative to control. Format: functional. To be noted: 0.25 h. In a few lines: as §2

With `CCCCC(=O)N(CCCC)c1nc(C)co1`, in the assay on Rattus norvegicus, the result was inactive. Also, the “inhibition (INH)” value is 21% in assay [1] and 49% in assay [2].
The corresponding values for `CCCCN(C(C)=O)c1nc(C)c(C)o1` are “inactive”, 13% and 32%.
By inhibition is commonly meant the relative decrease from the control value, in per cent. As for `CCCCC(=O)N(c1nc(C)co1)C(C)C`, in the assay on Rattus norvegicus, the result was inactive. Further, the inhibition at 10 µg/mL in assay [3] and in assay [4] was 0% throughout. Also, the “inhibition (INH)” value in assay [1] and in assay [2] was 0% each time.
Turning to `CCCCN(C(=O)CCC)c1nc(C)c(C)o1`, the result with Rattus norvegicus was inactive. In addition, the “inhibition (INH)” value in assay [1] was found to be 46%; in assay [2] it was 37%.
With `CCCC(=O)N(CC(C)CC)c1nc(C)co1` (stereo unspecified), in the assay with Rattus norvegicus, the result was inactive. In addition, the “inhibition (INH)” value is 35% in assay [1] and 33% in assay [2].
For the molecule `C=CCN(C(=O)C(C)C)c1nc(C)co1`, the outcome with Rattus norvegicus was inactive. For the same molecule, the “inhibition (INH)” value in assay [1] was determined as 42%; in assay [2], 23%.
As for `CCCCN(C(=O)C(C)CC)c1nc(C)co1` (racemic) [listing 1 of 2 here], in the assay with Rattus norvegicus, the result was inactive.
As for `CCCCc1coc(N(CCCC)C(=O)C(C)C)n1`, the outcome in the assay with Rattus norvegicus was inactive. The “inhibition (INH)” value in assay [2] was found to be 14%.
With `CCCCN(C(=O)C(C)C)c1nc(-c2ccc(Cl)cc2)co1`, the result in the assay on Rattus norvegicus was inactive. Besides, the “inhibition (INH)” value in assay [1] is recorded as 44%; in assay [2], 37%.
The like results for `Cc1coc(N(C)C(=O)C(C)C)n1` were, in that order, “inactive”, 61% and 25%.
Turning to `CCCCN(C(=O)C(C)C)c1ncc(C)o1`, in the assay with Rattus norvegicus, the result was inactive. The figures for the “inhibition (INH)” value in assay [1] and in assay [2] were 31% and 52%, respectively.
The corresponding values for `CCCCN(C(=O)C1CCCCCC1)c1nc(C)co1` are “inactive”, 0% and 49%.
As to `CCCCN(C(=O)Cc1ccccc1)c1nc(C)co1`, in the assay with Rattus norvegicus, the result was inactive. Also, the “inhibition (INH)” value in assay [1] is given as 0%; in assay [2], 31%.
As for `CCCCCCC(=O)N(CCCC)c1nc(C)co1`, in the assay with Rattus norvegicus, the result was inactive. Also, the “inhibition (INH)” value in assay [2] was determined as 8%.
Regarding `CN1CCC(=C2c3ccccc3CC(=O)c3sccc32)CC1.O=C(O)/C=C/C(=O)O` [KETOTIFEN FUMARATE], the “inhibition (INH)” value in assay [1] turned out to be 37%; in assay [2], 38%.
Consider `CCC(C)N(C(=O)C(C)C)c1nc(C)co1` (stereo unspecified), for which the result in the assay on Rattus norvegicus was inactive. Further, the “inhibition (INH)” value came to 3% in assay [1] and 13% in assay [2].
With `CCCC(=O)N(c1nc(C)co1)C1CCCCC1`, the outcome with Rattus norvegicus was inactive. For the same molecule, the figures for the “inhibition (INH)” value in assay [1] and in assay [2] were 37% and 29%, respectively.
As for `CCCCCN(C(=O)C(C)C)c1nc(C)co1`, the result with Rattus norvegicus was inactive. Besides, the inhibition at 10 µg/mL in assay [3] worked out at 14%; in assay [4] it was 47%. In addition, the “inhibition (INH)” value in assay [1] is given as 28%; in assay [2] it was 66%.
`CCCCN(C(=O)C(C)CC)c1nc(C)co1` (stereo in doubt; 38) [listing 1 of 2 here]: the figures for the “inhibition (INH)” value in assay [1] and in assay [2] were 8% and 63%, respectively.
With `CCCCN(C(=O)C1CCCC1)c1nc(C)co1`, the outcome in the assay with Rattus norvegicus was inactive. For the same molecule, the inhibition at 10 µg/mL in assay [3] amounted to 0%; in assay [4], 69%. The “inhibition (INH)” value in assay [1] stood at 47%; in assay [2], 66%.
Consider `CCN(C(=O)C(C)C)c1nc(C)c(C)o1`, for which, in the assay with Rattus norvegicus, the result was inactive. For the same molecule, the figures for the “inhibition (INH)” value in assay [1] and in assay [2] were 13% and 21%, respectively.
The corresponding values for `C=CCN(C(=O)CCC)c1nc(C)co1` are “inactive”, 51% and 31%.
For `CCCCN(C(=O)C(C)CC)c1nc(C)co1` (racemic) [listing 2 of 2 here], the inhibition at 10 µg/mL in assay [3] turned out to be 5%; in assay [4] it was 36%. Besides, the “inhibition (INH)” value in assay [1] was found to be 54%; in assay [2] it was 76%.
Turning to `CCCCN(C(C)=O)c1nc(C)co1`, the result in the assay with Rattus norvegicus was inactive. The “inhibition (INH)” value in assay [1] is on record as 26%; in assay [2] it was 39%.
In the case of `CCCCN(C(=O)C(C)CC)c1nc(C)co1` (stereo in doubt; 39) [listing 1 of 2 here], the outcome with Rattus norvegicus was inactive.
Regarding `CCCCN(C(=O)C(C)C)c1ncco1`, the outcome with Rattus norvegicus was inactive. Moreover, the “inhibition (INH)” value in assay [1] is reported as 8%; in assay [2] it was 44%.
With `CCCCN(C(=O)C(C)CC)c1nc(C)co1` (stereo in doubt; 39) [listing 2 of 2 here], the “inhibition (INH)” value in assay [1] amounted to 30%; in assay [2], 79%.
Consider `CCC(C)CN(C(=O)C(C)C)c1nc(C)co1` (stereo unspecified), for which, in the assay with Rattus norvegicus, the result was inactive. Further, the “inhibition (INH)” value in assay [1] came to 29%; in assay [2] it was 37%.
The like results for `CCCCCN(C(=O)CC)c1nc(C)co1` were, in that order, “inactive”, 16% and 41%.
Regarding `CC(=O)N(C)c1nc(C)c(C)o1`, in the assay with Rattus norvegicus, the result was inactive. Further, in assay [2], the “inhibition (INH)” value was 17%.
As for `CCCCN(C(=O)C1CCC1)c1nc(C)c(C)o1`, the result in the assay on Rattus norvegicus was inactive. Also, the “inhibition (INH)” value in assay [1] is given as 0%; in assay [2], 10%.
As for `CCCCN(C(=O)C1CCCCC1)c1nc(C)co1`, the outcome with Rattus norvegicus was inactive. Besides, the figures for the inhibition at 10 µg/mL in assay [3] and in assay [4] were 29% and 26%, respectively. The “inhibition (INH)” value in assay [1] was 27%; in assay [2], 32%.
`CCCC(=O)N(CC)c1nc(C)co1`: the result in the assay with Rattus norvegicus was inactive. The “inhibition (INH)” value came to 30% in assay [1] and 13% in assay [2].
For `CCC(=O)N(c1nc(C)co1)C(C)C`, the result with Rattus norvegicus was inactive. Further, the inhibition at 10 µg/mL in assay [3] and in assay [4] was 0% throughout. Also, in assay [2], the “inhibition (INH)” value came out at 17%.
As to `CCCCCCN(C(C)=O)c1nc(C)co1`, the result in the assay with Rattus norvegicus was inactive. The inhibition at 10 µg/mL in assay [3] came out at 13%; in assay [4], 15%. For the same molecule, the “inhibition (INH)” value in assay [2] was 8%.
As for `CCCCCCN(C(=O)C(C)C)c1nc(C)co1`, the result with Rattus norvegicus was inactive. In addition, the “inhibition (INH)” value is reported as 18% in assay [1] and 42% in assay [2].
The corresponding values for `CCCC(=O)N(c1nc(C)co1)C(C)CC` (stereo unspecified) are “inactive”, 6% and 34%.
The corresponding values for `CCCCN(C(=O)C(C)C)c1nc(-c2ccccc2)co1` are “inactive”, 23% and 39%.
In the case of `CCCCN(C(=O)CC1CCCC1)c1nc(C)co1`, the result in the assay with Rattus norvegicus was inactive. In addition, the inhibition at 10 µg/mL in assay [3] and in assay [4] was 0% each time. Further, the “inhibition (INH)” value in assay [1] came to 0%; in assay [2], 22%.
As to `CCCCN(C(=O)C(C)C)c1nc(C2CCCCC2)co1`, in the assay with Rattus norvegicus, the result was inactive. Further, the “inhibition (INH)” value in assay [2] is 0%.
As for `CCCCN(C(=O)C(CC)CC)c1nc(C)co1`, in the assay on Rattus norvegicus, the outcome was inactive. In addition, the results for the “inhibition (INH)” value in assay [1] and in assay [2] were 29% and 55%, respectively.
The like results for `CC(=O)N(C)c1nc(C)co1` were, in that order, “inactive”, 0% and 9%.
The like results for `CCCCN(C(=O)C(C)C)c1ncc(CC)o1` were, in that order, “inactive”, 52% and 35%.
For `CCCCN(C(=O)C(C)C)c1ncc(C2CCCCC2)o1`, the outcome in the assay with Rattus norvegicus was inactive. Besides, the “inhibition (INH)” value in assay [2] is recorded as 21%.
On to `CCCCN(C(=O)C(C)C)c1nc(CC)co1`, for which the outcome in the assay on Rattus norvegicus was inactive. Further, the “inhibition (INH)” value in assay [1] was 20%; in assay [2], 41%.
Turning to `CCCCN(C(=O)C(C)CC)c1nc(C)co1` (stereo in doubt; 38) [listing 2 of 2 here], the result with Rattus norvegicus was inactive.
Turning to `CCCCN(C(=O)C(C)C)c1nc(C)c(C)o1`, in the assay with Rattus norvegicus, the outcome was inactive. Further, the inhibition at 10 µg/mL in assay [3] stood at 49%; in assay [4], 43%. Moreover, the “inhibition (INH)” value in assay [1] worked out at 49%; in assay [2] it was 43%.
`Cc1coc(N(C(=O)C(C)C)C(C)C)n1`: in the assay on Rattus norvegicus, the outcome was inactive. Further, the inhibition at 10 µg/mL in assay [3] and in assay [4] was 0% each time. In assay [2], the “inhibition (INH)” value was 10%.
